Assay [1] concerns the target T1, Phospholipase A2, membrane associated (Homo sapiens, UniProt P14555).
T1 sequence (P14555 whole entry): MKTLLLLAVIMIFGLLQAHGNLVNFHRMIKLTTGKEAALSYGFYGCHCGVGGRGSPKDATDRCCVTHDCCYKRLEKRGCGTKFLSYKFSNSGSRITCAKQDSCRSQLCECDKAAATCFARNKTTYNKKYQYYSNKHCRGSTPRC
Description: Inhibition of human nonpancreatic secretory Phospholipase A2 through DOC/PC assay. In a few lines: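 hnps-PLA2 (10 ng per tube; 3 nM) was preincubated with test compound in DMSO in pH 8 Tris buffer with 0.2 M NaCl, 2 mM CaCl2 and fatty-acid-free BSA. The substrate was sonicated mixed micelles (final 3 mM deoxycholate/1 mM PC) with [14C]-palmitoyl-oleoyl-PC. Reactions ran 1 h at 40 °C and were stopped with Dole reagent. Released [14C]oleic acid was extracted with heptane/silica and counted. IC50 was calculated against diluent controls.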

For assay [2], the target named is T1, Phospholipase A2, membrane associated. Description: Inhibition of human nonpancreatic secretory Phospholipase A2 through chromogenic assay.
The nature of assay [3]: Mole fraction is the IC50 concentration divided by the total lipid concentration (4000 uM) in DOC/PC assay. It is filed as functional. In a few lines: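 The value is a mole fraction: the DOC/PC assay IC50 (3 nM hnps-PLA2; 3 mM DOC/1 mM [14C]PC micelles; 1 h at 40 °C; released [14C]oleic acid counted) divided by the total lipid concentration of 4000 µM.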
A short description of assay [4]: Mole fraction of the IC50 concentration of compound divided by the total lipid concentration (1230 uM) in a chromogenic assay. It is filed as functional.
The species named for assay [5] is Cavia porcellus. In words: Inhibition of Phospholipase A2 induced contraction of GP lung tissue. The assay is classed as functional. In a few lines:
(§1)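 Guinea pig lung pleural strips were contracted with either hnps-PLA2 or arachidonic acid, the latter serving as the control challenge for selectivity. Antagonism is given as KB.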

Another assay concerns the target Phospholipase A2 (Homo sapiens, UniProt P04054). Description: Compound was tested for inhibition of human secretory pancreatic Phospholipase A2.
Assay [6] concerns the target Phospholipase A2, major isoenzyme (Sus scrofa, UniProt P00592). In words: Compound was tested for inhibition of porcine secretory pancreatic Phospholipase A2.
The species named for assay [7] is Cavia porcellus. Description: Inhibition Arachidonic acid(AA) induced contraction of GP lung tissue. The assay is classed as functional. In a few lines: as §1

Data on 37 compounds can be found in ChEMBL document CHEMBL1129458, “Indole inhibitors of human nonpancreatic secretory phospholipase A2. 3. Indole-3-glyoxamides” (J Med Chem, 1996).

pIC50: −log10 of the molar value.

Chain of Phospholipase A2 (P04054 whole entry): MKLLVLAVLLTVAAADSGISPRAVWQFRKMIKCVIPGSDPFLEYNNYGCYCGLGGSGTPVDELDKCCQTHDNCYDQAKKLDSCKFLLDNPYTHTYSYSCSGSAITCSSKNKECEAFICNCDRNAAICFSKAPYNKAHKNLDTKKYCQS
Chain of Phospholipase A2, major isoenzyme (P00592 whole entry): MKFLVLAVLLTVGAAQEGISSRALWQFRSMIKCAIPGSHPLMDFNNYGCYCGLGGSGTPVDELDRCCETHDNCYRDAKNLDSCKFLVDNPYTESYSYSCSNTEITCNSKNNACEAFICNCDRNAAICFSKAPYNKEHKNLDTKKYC

As usually defined, the pIC50 is the negative decadic logarithm of the IC50, by convention in mol/L. Read a low pIC50 as a large IC50. As for `NC(=O)C(=O)c1c(C2CC2)n(Cc2ccccc2)c2cccc(OCC(=O)O)c12`, the results for the pIC50 in assay [1] and in assay [2] were 7.39 and 7.55, respectively. Further, the figures for the Mole fraction in assay [3] and in assay [4] were 1e-05 and 2.3e-05, respectively.

`CCc1[nH]c2cccc(OCC(=O)O)c2c1C(=O)C(N)=O` showed a KB in the assay filed under Cavia porcellus [5] of 3.41 µM. The compound further gave a pIC50 in assay [2] of 5.80. In assay [4], this compound registered a Mole fraction of 0.0013.

Take `CCCc1c(C(=O)C(N)=O)c2c(OCC(=O)O)cccc2n1Cc1ccccc1-c1ccccc1`: the Mole fraction in assay [4] turned out to be 6.7e-05.

`Cc1c(C(=O)C(N)=O)c2c(O[C@H](C)C(=O)O)cccc2n1Cc1ccccc1`: the values for the negative-log IC50 (pIC50) in assay [1] and in assay [2] were 8.22 and 7.96, respectively. Moreover, the figures for the Mole fraction in assay [3] and in assay [4] were 1.5e-06 and 8.9e-06, respectively.

For the compound `CCc1c(C(=O)C(N)=O)c2c(N(CC(=O)O)C(C)=O)cccc2n1Cc1ccccc1`, the pIC50 in assay [2] is less than 4.00.

For `CCCc1ccc2c(c1OCC(=O)O)c(C(=O)C(N)=O)c(CC)n2Cc1ccccc1`, the pIC50 in assay [2] was 5.68. In addition, the Mole fraction in assay [4] worked out at 0.0017.

In assay [2], `NC(=O)C(=O)c1cn(Cc2ccccc2)c2cccc(OCC(=O)O)c12` had a pIC50 of 7.02. In assay [4], this compound showed a Mole fraction of 8e-05.

In assay [4], `CCc1c(C(=O)C(N)=O)c2cc(OCCCC(=O)O)ccc2n1Cc1ccccc1` showed a Mole fraction of 0.00017.

Take `Cc1c(C(=O)C(N)=O)c2c(OCC(=O)O)cccc2n1Cc1cccc(-c2ccccc2)c1`: the pIC50 on Phospholipase A2 is 6.24; in assay [1] it was 8.10; in assay [2], 8.05; in assay [6], 8.15. Moreover, the Mole fraction in assay [3] was determined as 2e-06; in assay [4], 7.3e-06.

The compound `CCc1c(C(=O)C(N)=O)c2c(N(CCC(=O)O)C(C)=O)cccc2n1Cc1ccccc1` gave a pIC50 in assay [2] of less than 4.00.

For the compound `CCc1c(C(=O)C(N)=O)c2c(OCC(=O)O)cccc2n1C(=O)c1ccccc1`, in the assay filed under Cavia porcellus [5], the KB came out at 0.34 µM. Further, the pIC50 in assay [1] is 7.41; in assay [2], 7.09. Also, the Mole fraction in assay [3] came to 9.8e-06; in assay [4], 6.6e-05.

As for `Cc1c(C(=O)C(N)=O)c2c(OCC(=O)O)cccc2n1Cc1ccccc1`, in the assay listed under Cavia porcellus [7], the ED50 was greater than 10 µM. In the assay listed under Cavia porcellus [5], this compound yielded a KB of 0.14 µM. Further, the pIC50 at Phospholipase A2 was 6.12; in assay [1] it was 7.72; in assay [2], 7.96; in assay [6], 7.82. The values for the Mole fraction in assay [3] and in assay [4] were 4.8e-06 and 8.9e-06, respectively.

`CCc1c(C(=O)C(N)=O)c2c(NCC(=O)O)cccc2n1Cc1ccccc1` gave a negative-log IC50 (pIC50) in assay [2] of 6.00. The compound also displayed a Mole fraction in assay [4] of 0.00081.

`CCc1c(C(=O)C(N)=O)c2c(SCC(=O)O)cccc2n1Cc1ccccc1`: the pIC50 in assay [1] is 6.68; in assay [2], 6.84. The Mole fraction was 5.3e-05 in assay [3] and 0.00012 in assay [4].

As for `Cc1c(C(=O)C(N)=O)c2c(OC(C)C(=O)O)cccc2n1Cc1ccccc1` (stereo not given), the ED50 in the assay listed under Cavia porcellus [7] is greater than 30 µM. For the same compound, the KB in the assay filed under Cavia porcellus [5] worked out at 0.145 µM. In assay [2], this compound gave a pIC50 of 8.00. For the same compound, the Mole fraction in assay [3] was determined as 2.3e-06; in assay [4], 8.1e-06.

The compound `COc1cccc2c1c(C(=O)C(N)=O)c(C)n2Cc1ccccc1` gave a pIC50 in assay [2] of 6.26. In addition, the Mole fraction in assay [4] amounted to 0.00012.

As for `CCc1c(C(=O)C(N)=O)c2c(OC(C)C(=O)O)cccc2n1Cc1ccccc1` (stereo not given), the ED50 in the assay listed under Cavia porcellus [7] amounted to 3.16 µM. The same compound showed a KB in the assay listed under Cavia porcellus [5] of 0.21 µM. The pIC50 in assay [1] is 7.89; in assay [2], 7.96. For the same compound, the Mole fraction was 3.3e-06 in assay [3] and 8.9e-06 in assay [4].

In assay [4], `NC(=O)C(=O)c1cn(Cc2ccccc2)c2ccc(OCCCC(=O)O)cc12` came in with a Mole fraction of 0.048.

For the compound `Cc1ccccc1Cn1c(C)c(C(=O)C(N)=O)c2c(OCC(=O)O)cccc21`, in the assay filed under Cavia porcellus [7], the ED50 is greater than 30 µM. In the assay listed under Cavia porcellus [5], this compound displayed a KB of 0.154 µM. Besides, the pIC50 in assay [1] is 7.35; in assay [2], 7.82. Further, the Mole fraction in assay [3] was 1.1e-05; in assay [4], 1.3e-05.

In turn, `Cc1c(C(=O)C(N)=O)c2c(OCCCC(=O)O)cccc2n1Cc1ccccc1-c1ccccc1` gave a pIC50 in assay [2] of 6.61. In addition, the Mole fraction in assay [4] is 0.0002.

Compound `CCc1c(C(=O)C(N)=O)c2c(OCC(=O)O)cccc2n1Cc1ccccc1-c1ccccc1` came in with an ED50 in the assay filed under Cavia porcellus [7] of 30 µM. This compound had a KB in the assay filed under Cavia porcellus [5] of 0.057 µM. Besides, the pIC50 in assay [1] and in assay [2] was 8.22 throughout. For the same compound, the figures for the Mole fraction in assay [3] and in assay [4] were 1.5e-06 and 5e-06, respectively.

`Cc1c(C(=O)C(N)=O)c2c(OCC(=O)O)cccc2n1Cc1cccc2ccccc12`: in the assay listed under Cavia porcellus [7], the ED50 was greater than 30 µM. Also, the KB in the assay listed under Cavia porcellus [5] stood at 0.128 µM. Also, the pIC50 was 5.92 against Phospholipase A2, 7.77 in assay [1] and 8.05 in assay [2]. The Mole fraction stood at 4.3e-06 in assay [3] and 7.3e-06 in assay [4].

`COc1cccc2c1c(CC(N)=O)c(C)n2Cc1ccccc1` showed a pIC50 in assay [2] of 5.93. In assay [4], the Mole fraction was 0.00012.

Consider `Cc1c(C(=O)C(N)=O)c2c(O[C@@H](C)C(=O)O)cccc2n1Cc1ccccc1`, for which the figures for the pIC50 in assay [1] and in assay [2] were 6.87 and 6.73, respectively. Also, the results for the Mole fraction in assay [3] and in assay [4] were 3.4e-05 and 0.00015, respectively.

On to `CCc1c(C(=O)C(N)=O)c2c(CC(=O)O)cc(C)cc2n1Cc1ccccc1`, for which the ED50 in the assay listed under Cavia porcellus [7] was 3.16 µM. The same compound registered a KB in the assay filed under Cavia porcellus [5] of 0.124 µM. In addition, the negative-log IC50 (pIC50) in assay [1] and in assay [2] was 8.10 throughout. The Mole fraction in assay [3] was 2e-06; in assay [4], 6.5e-06.

As to `C=CCc1ccc2c(c1OCC(=O)O)c(C(=O)C(N)=O)c(CC)n2Cc1ccccc1`, the pIC50 in assay [2] was 5.79. For the same compound, the Mole fraction in assay [4] worked out at 0.013.

Compound `Cc1c(C(=O)C(N)=O)c2c(OCC(=O)O)cccc2n1Cc1ccccc1Cl` registered an ED50 in the assay filed under Cavia porcellus [7] greater than 30 µM. In addition, the KB in the assay filed under Cavia porcellus [5] turned out to be 0.1 µM. The pIC50 in assay [1] was 7.60; in assay [2] it was 8.05. Further, the Mole fraction in assay [3] was found to be 6.3e-06; in assay [4], 7.3e-06.

`CCc1c(C(=O)C(N)=O)c2c(OC(C)(C)C(=O)O)cccc2n1Cc1ccccc1` returned an ED50 in the assay listed under Cavia porcellus [7] greater than 30 µM. Besides, in the assay listed under Cavia porcellus [5], the KB came to 0.143 µM. Besides, the pIC50 in assay [1] was 7.54; in assay [2], 7.60. Besides, the values for the Mole fraction in assay [3] and in assay [4] were 7.3e-06 and 2.1e-05, respectively.

With `COc1ccc2c(c1)c(C(=O)C(N)=O)c(C)n2Cc1ccccc1`, the pIC50 in assay [2] was 5.59. Further, in assay [4], the Mole fraction was determined as 0.00012.

`CCc1c(C(=O)C(N)=O)c2c(O[C@@H](C)C(=O)O)cccc2n1Cc1ccccc1` gave a pIC50 in assay [2] of 6.85. Further, the Mole fraction in assay [4] was found to be 0.00011.

`Cc1c(C(=O)C(N)=O)c2c(OCC(=O)O)cccc2n1Cc1ccc(-c2ccccc2)cc1`: the pIC50 at Phospholipase A2 is 5.96; in assay [1] it was 6.82; in assay [2], 7.37. The Mole fraction in assay [3] came out at 3.8e-05; in assay [4], 3.6e-05.

In the case of `CCc1c(C(=O)C(N)=O)c2c(OC(CCc3ccccc3)C(=O)O)cccc2n1Cc1ccccc1` (stereo not given), the ED50 in the assay filed under Cavia porcellus [7] was greater than 30 µM. The KB in the assay listed under Cavia porcellus [5] is 0.293 µM. The pIC50 in assay [1] was 7.59; in assay [2], 7.34. Besides, the Mole fraction worked out at 6.5e-06 in assay [3] and 3.8e-05 in assay [4].

In the assay listed under Cavia porcellus [7], `Cc1c(C(=O)C(N)=O)c2c(OCC(=O)O)cccc2n1Cc1c(Cl)cccc1Cl` gave an ED50 greater than 30 µM. The compound also returned a KB in the assay filed under Cavia porcellus [5] of 0.077 µM. Moreover, the pIC50 in assay [1] is 7.66. Also, the Mole fraction came to 5.5e-06 in assay [3] and 5e-06 in assay [4].

`NC(=O)C(=O)c1c(C2CC2)n(Cc2ccccc2-c2ccccc2)c2cccc(OCC(=O)O)c12` came in with an ED50 in the assay filed under Cavia porcellus [7] greater than 10 µM. The compound further yielded a KB in the assay filed under Cavia porcellus [5] of 0.075 µM. Besides, the pIC50 is 7.64 in assay [1] and 8.22 in assay [2]. In addition, the Mole fraction in assay [3] was 5.8e-06; in assay [4] it was 5e-06.

For `CCc1c(C(=O)C(N)=O)c2c(OCC(=O)O)cccc2n1Cc1ccccc1Cc1ccccc1`, the KB in the assay listed under Cavia porcellus [5] came out at 0.052 µM. Moreover, the pIC50 against Phospholipase A2 was 7.21; in assay [1] it was 8.40; in assay [2] it was 8.40. The Mole fraction amounted to 1e-06 in assay [3] and 3.3e-06 in assay [4].

As for `CCc1c(C(=O)C(N)=O)c2c(OCC(N)=O)cccc2n1Cc1ccccc1`, in assay [2], the pIC50 was 6.91. Also, in assay [4], the Mole fraction came to 0.0001.

Consider `Cc1c(C(=O)C(N)=O)c2c(OCC(=O)O)cccc2n1Cc1ccc(F)cc1`, for which the ED50 in the assay listed under Cavia porcellus [7] is greater than 30 µM. The KB in the assay listed under Cavia porcellus [5] stood at 0.11 µM. In addition, the pIC50 was 7.13 in assay [1] and 7.52 in assay [2]. For the same compound, the Mole fraction was found to be 1.9e-05 in assay [3] and 2.5e-05 in assay [4].
